Active and inactive are the calls of the source. No cut-off for these calls is given here.
Key:
MDA-MB-231 [1] = experiment: Antiproliferative activity against human MDA-MB-231 cells after 4 days by microplate assay; assay type: functional, cell-based; conditions: MDA-MB-231, 96 h
In short: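 Cells grown 2–3 days in 96-well plates (37 °C, 5% CO2), medium then replaced with compound-containing medium (controls 0.1% DMF), about 4 days' exposure. Fixed with 1% glutaric dialdehyde, stained with 0.02% crystal violet for 25 min, dye extracted with 70% EtOH, OD read at 578 nm; initial density from fixed wells. IC50 from 16–24 replicates per experiment.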

MCF7 = experiment: Antiproliferative activity against human MCF7 cells after 5 days by microplate assay; assay type: functional, cell-based; conditions: MCF7, 120 h
In short: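 MCF-7 cells in EMEM with sodium pyruvate, gentamycin, NaHCO3, phenol red, 10% FCS; grown 2–3 days in 96-well plates, then medium with compound (0.1% DMF in controls) for 5 days. Glutaric dialdehyde fixation, 0.02% crystal violet staining, 70% EtOH extraction, OD 578 nm. Initial density from fixed wells. IC50; mean of two independent experiments, 16–24 replicates.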

HL-60 (Homo sapiens) [2] = experiment: Inhibition of cell growth in human HL-60 cells after 48 hrs by MTT assay; conditions: HL-60, 48 h
HL-60 (Homo sapiens) [3] = experiment: Induction of apoptosis in human HL-60 cells assessed as increase in caspase 3 activation at 1 uM after 24 hrs
HL-60 (Homo sapiens) [4] = experiment: Induction of apoptosis in human HL-60 cells assessed as increase in caspase 9 activation at 1 uM after 24 hrs
A-431 = experiment: Inhibition of cell growth in human A431 cells after 3 days by microplate assay; assay type: functional, cell-based; conditions: A-431, 72 h
In short: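 A-431 vulva carcinoma cells, crystal violet microplate protocol as for MDA-MB 231 but with 5% FCS; 3 days' exposure, 0.1% DMF controls. Fixation with glutaric dialdehyde, 0.02% crystal violet, 70% EtOH extraction, OD 578 nm. IC50, mean of four independent experiments with 16–24 replicates ± SD.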

Bos taurus = species: Bos taurus; experiment: Inhibition of temperature-induced tubulin polymerization of calf brain at 40 uM; parameters: scale not given: the % may be the effect or the level left
In short: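 Calf brain tubulin purified by temperature-dependent polymerization cycles, then depolymerized at 0 °C in PEMG buffer. Supernatant preincubated 15 min at 37 °C with compound (40 µM, DMSO), chilled, and GTP added. Polymerization started by shifting from 2 °C to 37 °C, followed by absorbance at 350 nm over 20 min. Reported relative to inhibitor-free controls (100%).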

[5] = Antitumor activity against MXT cells xenografted B2D2F1 mouse at 10 mg/kg, sc relative to control; assay type: functional; conditions: route subcutaneous
In short: (§1)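 Hormone-resistant MXT tumor pieces (1 mm³) transplanted into 8- to 9-week-old female B2D2F1 mice, groups of 6–8, randomly assigned. Compound given subcutaneously three times per week for two weeks. Tumor area compared with untreated controls (T/C × 100). Body weight change taken between first and last treatment day.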

[6] = Antitumor activity against MXT cells xenografted B2D2F1 mouse at 30 mg/kg, sc relative to control; assay type: functional; conditions: route subcutaneous; in short: as §1
Mus musculus [7] = experiment: Effect on body weight in MXT cells xenografted B2D2F1 mouse at 10 mg/kg, sc; assay type: functional; conditions: route subcutaneous; in short: as §1
Mus musculus [8] = experiment: Effect on body weight in MXT cells xenografted B2D2F1 mouse at 30 mg/kg, sc; assay type: functional; conditions: route subcutaneous; in short: as §1
MDA-MB-231 [9] = experiment: Cell cycle arrest in MDA-MB-231 cells by accumulation at G2/M phase at 0.1 uM after 24 hrs by flow cytometry; assay type: functional, cell-based; conditions: Homo sapiens
In short: (§2)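 Cells grown to 70–80% confluence in flasks and exposed 24 h to compound in DMF (0.1% final), one flask per concentration. Trypsinized, fixed in ice-cold 70% EtOH, DNA extraction buffer 5 min, propidium iodide staining ≥30 min at room temperature. Flow cytometry of 8,000–15,000 events; percentages of sub-G1, G1/G0, S, G2/M cells; representative of two experiments.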

MDA-MB-231 [10] = experiment: Cell cycle arrest in MDA-MB-231 cells by accumulation at G2/M phase at 0.5 uM after 24 hrs by flow cytometry; assay type: functional, cell-based; conditions: Homo sapiens; in short: as §2
MDA-MB-231 [11] = experiment: Cell cycle arrest in MDA-MB-231 cells by accumulation at G2/M phase at 1.0 uM after 24 hrs by flow cytometry; assay type: functional, cell-based; conditions: Homo sapiens; in short: as §2
MDA-MB-231 [12] = experiment: Cell cycle arrest in MDA-MB-231 cells by accumulation at G2/M phase at 0.01 uM after 24 hrs by flow cytometry; assay type: functional, cell-based; conditions: Homo sapiens; in short: as §2

Row | IC50 (MDA-MB-231 [1]) | IC50 (MCF7) | SMILES | further results
1 | 78 nM | 100 nM | CCCCCc1ccc2[nH]c(-c3ccc(C(F)(F)F)cc3)c(C=C(C#N)C#N)c2c1 | 
2 | 180 nM | 250 nM | COc1ccc2c(C=C(C#N)C#N)c(-c3ccc(C)cc3)[nH]c2c1 | 
3 | 56 nM | 150 nM | CCCCc1ccc2[nH]c(-c3ccc(C(F)(F)F)cc3)c(C=C(C#N)C#N)c2c1 | IC50 (HL-60 (Homo sapiens) [2]): 70 nM; Activity (HL-60 (Homo sapiens) [3]): Active; Activity (HL-60 (Homo sapiens) [4]): Active
4 | 260 nM | 180 nM | COc1ccc(-c2[nH]c3ccc(OC)cc3c2C=O)cc1 | IC50 (A-431): 200 nM; Activity (Bos taurus): 7%
5 | 280 nM | 220 nM | COc1ccc(-c2[nH]c3cc(F)ccc3c2C=C(C#N)C#N)cc1 | Activity [5]: 74%; Activity [6]: 56%; Activity (Mus musculus [7]): 3.6%; Activity (Mus musculus [8]): 2.3%
6 | 75 nM | 200 nM | COc1ccc(-c2[nH]c3cc(Cl)c(C)cc3c2C=C(C#N)C#N)cc1 | 
7 | 260 nM | 300 nM | COc1ccc(-c2[nH]c3cc(OC)ccc3c2C=C(C#N)C#N)cc1 | 
8 | 76 nM | 200 nM | CCCCc1ccc2[nH]c(-c3ccc(CC)cc3)c(C=C(C#N)C#N)c2c1 | 
9 |  |  | COc1cc([C@@H]2c3cc4c(cc3[C@@H](O[C@@H]3O[C@@H]5CO[C@@H](C)O[C@H]5[C@H](O)[C@H]3O)[C@H]3COC(=O)[C@H]23)OCO4)cc(OC)c1O [ETOPOSIDE] | IC50 (HL-60 (Homo sapiens) [2]): 315 nM
10 | 420 nM | 650 nM | O=Cc1c(-c2ccccc2)[nH]c2ccccc12 [2-PHENYL-1H-INDOLE-3-CARBALDEHYDE] | IC50 (A-431): 760 nM; Activity (Bos taurus): 98%
11 | 46 nM | 25 nM | CCCCCCc1ccc2[nH]c(-c3ccc(OC)cc3)c(C=C(C#N)C#N)c2c1 | Activity (MDA-MB-231 [9]): Active; Activity (MDA-MB-231 [10]): Active; Activity (MDA-MB-231 [11]): Active
12 | 65 nM | 100 nM | CCCCc1ccc2[nH]c(-c3ccc(C)cc3)c(C=C(C#N)C#N)c2c1 | 
13 | 4.5 nM |  | CC[C@]1(O)C[C@H]2CN(CCc3c([nH]c4ccccc34)[C@@](C(=O)OC)(c3cc4c(cc3OC)N(C=O)[C@H]3[C@@](O)(C(=O)OC)[C@H](OC(C)=O)[C@]5(CC)C=CCN6CC[C@]43[C@@H]65)C2)C1 [VINCRISTINE] | Activity (MDA-MB-231 [12]): Active; Activity (MDA-MB-231 [9]): Active
14 | 26 nM | 13 nM | CCCCc1ccc2[nH]c(-c3ccc(OC)cc3)c(C=C(C#N)C#N)c2c1 | 
15 | 83 nM | 190 nM | CCCc1ccc2[nH]c(-c3ccc(OC)cc3)c(C=C(C#N)C#N)c2c1 | 
16 | 470 nM | 180 nM | COc1ccc(-c2[nH]c3ccccc3c2C=O)cc1 | IC50 (A-431): 210 nM; Activity (Bos taurus): 3%
17 | 430 nM | 190 nM | N#CC(C#N)=Cc1c(-c2ccccc2)[nH]c2ccccc12 | 
18 | 47 nM | 43 nM | COc1ccc(-c2[nH]c3cc(F)ccc3c2C=O)cc1 | IC50 (A-431): 180 nM; Activity (Bos taurus): 8%
19 | 210 nM | 310 nM | COc1ccc(-c2[nH]c3ccc(C(C)C)cc3c2C=C(C#N)C#N)cc1 | 
20 | 150 nM | 68 nM | CCCCCCc1ccc2[nH]c(-c3ccc(C(F)(F)F)cc3)c(C=C(C#N)C#N)c2c1 | 
21 | 280 nM | 200 nM | COc1ccc(-c2[nH]c3ccc(C)cc3c2C=C(C#N)C#N)cc1 | 
22 | 590 nM | 340 nM | COc1ccc(-c2[nH]c3ccc(OC)cc3c2C=C(C#N)C#N)cc1 | 
23 | 400 nM | 310 nM | COc1ccc(-c2[nH]c3ccc(F)cc3c2C=C(C#N)C#N)cc1 | 
24 | 720 nM | 770 nM | COc1ccc(-c2[nH]c3ccccc3c2C=C(C#N)C#N)cc1 | 
25 | 42 nM | 76 nM | CCCCCc1ccc2[nH]c(-c3ccc(OC)cc3)c(C=C(C#N)C#N)c2c1 | IC50 (HL-60 (Homo sapiens) [2]): 41 nM; Activity (HL-60 (Homo sapiens) [3]): Active; Activity (HL-60 (Homo sapiens) [4]): Active

Reference: ChEMBL document CHEMBL1137541, “[(2-Phenylindol-3-yl)methylene]propanedinitriles inhibit the growth of breast cancer cells by cell cycle arrest in G(2)/M phase and apoptosis” (Bioorg Med Chem, 2007)
